Screening data as filed in PubChem BioAssay.
E-sel inducer: E-selectin induction in HUVECs, primary screen, imaging, HUVEC, immunofluorescence imaging, single point. P16581. normalized: neutral wells 0, TNF-alpha wells 100. activation, % at 7.58 µM. hit rate 0.37% among 260,000;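 active = mean E-selectin-positive cell signal at least 10% of the positive control, reached in at least 60% of replicates, without over 20% cell loss; inconclusive = no rule given, readout overlaps actives, possibly toxicity-flagged; inactive = the rest, including those meeting only one limit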
Target sequence (P16581 whole entry, looked up): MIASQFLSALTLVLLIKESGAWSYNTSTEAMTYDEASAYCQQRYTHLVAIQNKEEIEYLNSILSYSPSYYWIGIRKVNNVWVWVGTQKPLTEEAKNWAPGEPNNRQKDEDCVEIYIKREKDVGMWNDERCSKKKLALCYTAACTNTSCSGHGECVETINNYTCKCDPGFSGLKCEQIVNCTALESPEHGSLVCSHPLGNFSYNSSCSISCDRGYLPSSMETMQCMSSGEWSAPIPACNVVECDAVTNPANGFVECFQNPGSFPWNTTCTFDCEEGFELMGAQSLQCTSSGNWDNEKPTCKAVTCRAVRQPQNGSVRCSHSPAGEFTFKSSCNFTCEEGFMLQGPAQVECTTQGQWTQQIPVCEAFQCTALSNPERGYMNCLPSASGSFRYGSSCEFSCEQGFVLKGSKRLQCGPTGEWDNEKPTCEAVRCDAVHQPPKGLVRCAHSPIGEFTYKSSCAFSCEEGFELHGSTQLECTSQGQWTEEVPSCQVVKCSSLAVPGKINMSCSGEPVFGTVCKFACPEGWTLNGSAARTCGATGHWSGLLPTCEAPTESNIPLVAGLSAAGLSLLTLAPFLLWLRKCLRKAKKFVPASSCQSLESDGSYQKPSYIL
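Assay system: HUVEC, human umbilical vein endothelial cells / Amount: 3,000 HUVEC/well / Controls: TNF-alpha positive control, DMSO neutral control / Compound dosing: single concentration / Medium: EGM-2 over gelatin coat / Evaluation: percent E-selectin-positive cells / Signal: immunofluorescence imaging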
EWS-Fli inh: EWS/Fli-driven NR0B1 reporter inhibitors, primary screen, A673 cells, NR0B1 luciferase, luminescence, MLPCN library | viability-normalised | inhibition, % at 12.6 µM | hit rate 0.67% among 350,000 | AID 651661, 2012;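 active = mean inhibition of at least 50% after viability correction, with every replicate also passing that limit; inconclusive = mean reaches 50% but only one of two replicates passes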;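 note: firefly luciferase signal divided by Alamar Blue viability fluorescence both relative to DMSO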
LGR2 inh: inhibitors of bursicon-induced LGR2 CRE-luciferase signal, primary screen, cell-based, HEK293, CRE-luciferase reporter, bursicon stimulation; hit rate 0.35% among 380,000; Drosophila bursicon receptor LGR2 (rickets); inhibition, % at 9.99 µM; bursicon-stimulated, 4 h;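 active = drop in luminescence signal, shown as inhibition above about 50% in the replicate tests, limit read from the data, passing the limit was not always enough; inconclusive = probably only some replicates passing the limit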;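 note: agonist challenge used bursicon conditioned medium at about half maximal strength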
rRNA inh HTS: reduced GFP signal of wild-type E. coli, primary screen, bacterial rRNA inhibitor project, GFP/RFP fluorescence, OD600, single point; E. coli WT GFP vs humanized-ribosome RFP mutants, 24 h; hits give low values; DMSO median 0, no signal -100; hit rate 1.6% among 350,000; AID 720706, 2013; GFP signal change (wild-type ribosome), % (test concentration not listed);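 active = significant combined selectivity score with lowered wild-type GFP, culture density cut under 30%, mutant RFP and density less affected; inactive = any of these conditions unmet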
DNA binder FP: DNA binders by acridine orange displacement, dose response, counter-screen for EWS/Fli inhibitor project, biochemical, fluorescence polarization, cherry-pick | shares compounds with EWS-Fli inh | salmon sperm DNA acridine orange fluorescence polarization | AC35, µM (series often up to 68 µM), for inactives: top-dose activity change, negative = DNA binding | hit rate 2% among 640;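 active = fitted curve reaches a 35% signal fall AC35 below twice the sample's top valid tested dose, actives reach about 48 µM in these data; inactive = the rest, including activity in the rising direction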;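 note: lower polarization ratio signals compound binding to DNA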
AID977621: growth inhibition of wild-type GFP E. coli, dose response, H69 mutant RFP, cherry-pick; shares compounds with rRNA inh HTS; E. coli wild-type GFP strain growth, fluorescence, 24 h; activity change, negative = inhibition at 50 µM; 1,900 tested, under 10 active;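 active = Wild-type ribosome reporter drop at least double the humanized mutant ribosome reporter drop, growth loss under a set limit; inconclusive = no clear call, values can overlap the other calls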;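 note: wild-type GFP and H69 mutant RFP strains grown together 50/50 in each well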
AID977628: E. coli growth inhibition, wild-type GFP versus h24 humanized RFP strain, dose response, h24 mutant RFP vs wild-type GFP, cherry-pick; shares compounds with rRNA inh HTS; E. coli WT GFP strain growth, fluorescence, 24 h; activity change, negative = inhibition at 50 µM; 1,900 tested, under 10 active; AID 977628, 2014;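 active = compound lowering the normal-ribosome reporter at least twice as much as the humanized-ribosome reporter, growth loss under a set limit; inconclusive = no clear call, values can overlap the other calls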;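 note: wild-type GFP and h24 humanized RFP strains co-cultured 1 to 1 per well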
An asterisk follows results filed as active; ? = inconclusive; / = not tested or not shown. Shown are actives, neighbours in structure and some others; about 2.4% of the full set was active somewhere.

SMILES	E-sel inducer	EWS-Fli inh	LGR2 inh	rRNA inh HTS	DNA binder FP	others
O=C(O)[C@H]1[C@H](CO)[C@H]2Cn3c(ccc(-c4ccncc4)c3=O)[C@@H]1N2C(=O)C1CC1	-0.3	-1.4	9.9	4.5	/
C[C@]12CC[C@H]3[C@@H](CC[C@]4(O)C[C@@H](O)CC[C@]34C=O)[C@@]1(O)CC[C@@H]2C1=CC(=O)OC1	-0.4	79.0*	84.4*	/	-4.2%
CN1C2CCC1/C(=C/c1ccccn1)C(=O)/C2=C\c1ccccn1	5.3	80.0*	101.6*	-21.3	-2.8%
O=C(Cc1cccnc1)N1CCCCN2[C@H](C1)[C@H](c1ccc(/C=C/c3ccccc3)cc1)[C@@H]2CO	-0.2	5.6	21.3	-52.4	/
C/C=C/c1ccc([C@@H]2[C@H]3CN(C(=O)Cc4cccnc4)CCCCN3[C@H]2CO)cc1	2.1	-5.9	15.2	-0.5	/
CSc1ncc(CN2CCCC(C(=O)c3cccc(Cl)c3)C2)cn1 (stereo not given)	2.3	12.2	-0.6	-20.9*	/	AID977621=-2.33;AID977628=-7.57
O=C(Cc1ccccn1)N1CCCCN2[C@@H](CO)[C@H](c3ccc(-c4ccccc4F)cc3)[C@@H]2C1	-0.2	26.3	-8.5	-2.8	/
CC=Cc1ccc2n(c1=O)C[C@@H]1[C@@H](CO)[C@H](C(=O)OC)[C@H]2N1CC1CCCCC1 (mixture of isomers)	0.3	0.2	21.5	-3.1	/
CCCNC(=O)N1[C@@H]2c3ccc(-c4cccc(C(=O)N(C)C)c4)c(=O)n3C[C@H]1[C@H](CO)[C@H]2C(=O)O	0.2	0.6	2.0	4.4	/
CC(=O)O[C@@H]1CC[C@]2(C)C3CC[C@@]4(C)C(C[C@@H](O)[C@@H]4O)C3[C@@H](OC(C)=O)C[C@H]2C1 (stereo not given in full)	-0.3	1.6	8.6	3.5	/
O=C(c1cc(-c2ccccc2)nc2ccccc12)N1CCC2(CC1)OCCO2	/	1.3	-12.8	-7.8	/
COC(=O)C[C@@H]1CC[C@@H]2NC[C@H](O)COC[C@H]2O1	-0.2	2.4	12.8	1.8	/
Cc1cc(C)cc(N2C(=O)NC(=O)/C(=C\C=C\c3ccco3)C2=O)c1	/	61.1*	-4.5	8.9	0.3%
Cc1c(-c2cccc(Cl)c2)nc2ccccc2c1C(=O)N1CCC2(CC1)OCCO2	0.0	/	-3.9	-23.1*	/	AID977628=?
CCCNC(=O)N1[C@@H]2Cn3c(ccc(-c4ccccc4OC)c3=O)[C@H]1[C@@H](C(=O)O)[C@@H]2CO	0.0	-0.6	9.6	2.0	/
O=C1NC(=O)N(Cc2ccc(F)cc2)C(=O)/C1=C\C=C\c1ccco1	-5.8	54.8*	7.1	29.3	-7.8%
O=C(O)[C@@H]1[C@@H](CO)[C@@H]2Cn3c(ccc(-c4ccncc4)c3=O)[C@H]1N2C(=O)C1CCC1	0.0	-8.2	27.2	-1.4	/
CN1C(=O)N(C)C(=O)C2(Cc3cc([N+](=O)[O-])ccc3N3CCN(C(=O)c4ccccc4)CC32)C1=O (stereo not given)	/	0.7	-17.9	-12.4	/
Nc1ccc2ccc3cccc[n+]3c2c1	/	5.3	11.0	106.0	/
O=C(c1ccc(Cl)cc1)C1CCCN(Cc2cccc3cnccc23)C1 (stereo not given)	/	18.7	13.1	-24.8*	/	AID977628=?
O=C1NC2C(=CC(O)C(O)C2O)c2cc3c(cc21)OCO3 (stereo not given)	-0.4	56.0*	104.7*	4.3	-9.0%
CC(=O)OC1CC2(O)C3CCC4CC(O)CCC4(C)C3CCC2(C)C1C1=CC(=O)OC1 (stereo not given)	5.7	63.0*	90.3*	-0.3	-11.4%
CC12CCC3C(CCC4(O)CC(O)CCC34C=NO)C1(O)CCC2C1=COC(=O)C1 (stereo not given)	5.2	73.9*	/	/	-4.3%
COc1ccc(C2CN(C)CC2C(=O)c2ccc(C)cc2)cc1Cl (stereo not given)	/	-3.6	10.4	-27.8*	/	AID977621=?;AID977628=?
COC(=O)[C@@H]1[C@@H](CO)[C@@H]2Cn3c(ccc(/C=C/c4ccccc4)c3=O)[C@H]1N2C(=O)C1CCC1	0.1	-0.3	-12.1	-1.9	/
SMILES	E-sel inducer	EWS-Fli inh	LGR2 inh	rRNA inh HTS	DNA binder FP	others
Cc1ccc(-c2cc(-c3ccc(C)cc3)[n+](-c3ccc(C(=O)[O-])cc3)c(-c3ccc(C)cc3)c2)cc1	0.4	-4.7	0.6	-21.4*	/	AID977628=?
O=C1NC(=O)N(c2ccccc2)C(=O)/C1=C\C=C\c1ccccc1	-1.0	57.7*	-3.3	8.0	-17.5%
COC(=O)[C@H]1[C@H](CO)[C@H]2Cn3c(ccc(-c4cccnc4)c3=O)[C@@H]1N2S(=O)(=O)c1ccccc1F	0.1	-4.4	-2.1	0.9	/
COc1ccc(C#Cc2ccc([C@H]3[C@@H](CO)N4CCCCN(C(=O)Cc5ccccc5)C[C@@H]34)cc2)cc1	-0.4	11.4	16.4	6.1	/
C=C1C(=O)O[C@@H]2C[C@@H](C)[C@H]3C=CC(=O)[C@]3(O)C[C@@H]12	0.0	12.5	-0.7	22.1	/
C[C@]12CCC3C(CCC4=CC(O)CC[C@@]43/C=N/O)C1(O)CCC2C1=CC(=O)OC1 (stereo not given in full)	/	68.9*	81.9*	0.8	10.4%
CCOC(=O)c1cccc(-[n+]2c(-c3ccccc3)cc(-c3ccccc3)cc2-c2ccccc2)c1	0.0	16.8	15.4	-54.0	/
CC(=O)OC1CC(OC2C(O)CC(OC3C(O)CC(OC4CCC5(C)C(CCC6C5CCC5(C)C(C7=CC(=O)OC7)C(O)CC65O)C4)OC3C)OC2C)OC(C)C1OC1OC(CO)C(O)C(O)C1O (stereo not given)	-0.2	63.5*	87.0*	19.8	-2.5%
Cc1cc2c(C(C)C)c(O)c(O)c(C=O)c2c(O)c1-c1c(C)cc2c(C(C)C)c(O)c(O)c(C=O)c2c1O	3.8	57.8*	37.8	-7.7*	7.4%
CC[C@@H]1C[C@H]2CC[C@H](O2)[C@H](C)C(=O)O[C@@H](C)C[C@@H]2CC[C@@H](O2)[C@@H](C)C(=O)O[C@H](C)C[C@H]2CC[C@H](O2)[C@H](C)C(=O)O[C@@H](C)C[C@@H]2CC[C@@H](O2)[C@@H](C)C(=O)O1	/	53.8*	19.7	-2.9	5.1%
